Measured values published in ChEMBL document CHEMBL1154231, “Bioactive Nortriterpenoids from Schisandra grandiflora” (J Nat Prod, 2009).
In brackets after ≈: the same amount, converted by molar mass.

Columns and labels:
HepG2 = assay: Cytotoxicity against human HepG2 cells after 48 hrs by sulforhodamine B assay; type: functional, cell-based; conditions: HepG2, 48 h
[1] = Selectivity index, ratio of CC50 for human C8166 cells to EC50 for HIV1; type: toxicity, cell-based; conditions: read-out: Ratio CC50/EC50
Outline: (§1)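 HIV-1-induced cytopathic effect inhibition in permanent human T-cell line C8166, giving EC50. Cytotoxicity to uninfected C8166 cells run in parallel by MTT, giving CC50. Selectivity index taken as CC50/EC50. AZT served as positive control.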

K562 = assay: Cytotoxicity against human K562 cells after 48 hrs by sulforhodamine B assay; type: functional, cell-based; conditions: K562, 48 h
[2] = tested on: Human immunodeficiency virus 1; assay: Antiviral activity against HIV1 infected in human C8166 cells assessed as inhibition of virus-induced cytopathic effect; type: functional, organism-based; conditions: Human immunodeficiency virus 1, C8166; outline: as §1
[3] = Cytotoxicity against human C8166 cells by MTT assay; type: cell-based; outline: as §1

| EC50 [2] | SMILES | IC50 (HepG2) | selectivity ratio [1] | IC50 (K562) | CC50 [3] |
| --- | --- | --- | --- | --- | --- |
| 80.2 µg/mL (≈ 143 µM) | C[C@@H]1C(=O)[C@@]2(C)CC[C@]34C[C@]56OC(=O)C[C@H]5O[C@@](C)(CO)[C@@H]6CC[C@@]3(O)C(=O)[C@@]3(O[C@@]5(C[C@H](C)C(=O)O5)[C@@H]1[C@H]32)O4 [SCHIGRANDILACTONE A] | 0.19 µg/mL (≈ 0.339 µM) | 1.1 | 0.13 µg/mL (≈ 0.232 µM) |  |
| 20.8 µg/mL (≈ 37.2 µM) | C[C@@H]1C(=O)[C@@]2(C)CC[C@]34C[C@]56OC(=O)C[C@H]5O[C@@](C)(CO)[C@@H]6C[C@@H]5O[C@@]53C(=O)[C@@]3(O[C@@]5(C[C@H](C)C(=O)O5)[C@@H]1[C@H]32)O4 [SCHIGRANDILACTONE B] | 0.2 µg/mL (≈ 0.358 µM) | 4 | 3.19 µg/mL (≈ 5.71 µM) |  |
| 5.1 µg/mL (≈ 9.1 µM) | C[C@@H]1C(=O)[C@@]2(C)CC[C@]34C[C@]56OC(=O)C[C@H]5O[C@@](C)(CO)[C@@H]6[C@@H](O)C[C@H]3C(=O)[C@]3(O4)O[C@@]4(C[C@H](C)C(=O)O4)[C@@H]1[C@H]32 [SCHIGRANDILACTONE C] |  | 12.7 |  |  |
|  | Cc1cn([C@H]2C[C@H](N=[N+]=[N-])[C@@H](CO)O2)c(=O)[nH]c1=O [ZIDOVUDINE] |  |  |  | > 200 µg/mL |
